# In the library only some 1.8% were active in any assay of this set; here they are far more common.
# PG9 binder – binds the HIV-1 gp120 antibody PG9 | TR-FRET gp120-PG9 antibody binding | inhibition, % at 6.7 µM | hit rate 0.43% among 360,000 | AID 624416; in the data active = inhibition above about 8.5%
# TbMetRS inhib – Trypanosoma brucei MetRS inhibition. purified T. brucei MetRS, ATP depletion, Kinase-Glo luminescence. hit rate 0.4% among 360,000. inhibition, % at 11.9 µM;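 active = inhibition above a per-plate cutoff of the control wells' mean inhibition plus 3 SD, cut at about 5.5% in these data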;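 also: 0% = DMSO wells median and 100% = median of wells with control inhibitor compound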
#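 Test system: purified T. brucei MetRS enzyme. Also added: ATP, methionine and E. coli bulk tRNA substrates. Compound: 11.9 µM single point. Schedule: 15 min enzyme-compound preincubation, 2 h reaction, 10 min detection, 25 °C. Signal: luciferase luminescence of residual ATP, Kinase-Glo. Evaluation: percent inhibition versus plate control medians. Controls: DMSO wells, low control.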
# NR1D1 modulator – Rev-erb alpha (human) modulation; P20393; Rev-erbα–FITC-DNA binding, fluorescence polarization, 90 min; activity, % at 10 µM; hit rate 0.79% among 370,000;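 active = activity above about 14%, limit read from the data; passing the limit was not always enough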;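 also: 0% = DMSO wells with 35 nM protein and 100% = DMSO wells with 750 nM protein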
# Target sequence (P20393 whole entry, looked up): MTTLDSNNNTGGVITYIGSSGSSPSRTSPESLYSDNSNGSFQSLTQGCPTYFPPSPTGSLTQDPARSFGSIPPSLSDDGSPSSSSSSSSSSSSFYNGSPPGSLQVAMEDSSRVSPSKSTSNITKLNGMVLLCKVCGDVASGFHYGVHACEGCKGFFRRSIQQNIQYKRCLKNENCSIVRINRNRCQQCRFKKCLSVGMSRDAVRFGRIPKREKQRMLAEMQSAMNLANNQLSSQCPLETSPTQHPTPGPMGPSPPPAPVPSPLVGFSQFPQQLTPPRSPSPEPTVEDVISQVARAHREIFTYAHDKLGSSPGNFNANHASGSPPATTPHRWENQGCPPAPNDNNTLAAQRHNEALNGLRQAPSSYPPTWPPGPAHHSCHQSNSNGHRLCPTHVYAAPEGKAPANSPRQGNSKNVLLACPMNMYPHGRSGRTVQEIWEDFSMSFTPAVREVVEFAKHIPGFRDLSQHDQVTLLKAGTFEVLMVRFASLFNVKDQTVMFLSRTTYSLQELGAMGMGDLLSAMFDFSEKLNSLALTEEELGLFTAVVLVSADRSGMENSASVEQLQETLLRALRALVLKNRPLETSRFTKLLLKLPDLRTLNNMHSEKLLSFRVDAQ
# Rin1-Abl PPI inh – blocks binding of human Rin1 to Abl; inhibition, % at 7.35 µM; hit rate 0.4% among 360,000; P00519+Q13671; TR-FRET Rin1/Abl binding, biochemical; AID 588664; in the data active = inhibition above about 5%, passing the limit was not always enough
# Tb MetRS conf – confirmation of Trypanosoma brucei MetRS inhibitors | shares compounds with TbMetRS inhib | T. brucei MetRS enzyme, luminescence (ATP depletion) | inhibition, % at 11.9 µM | hit rate 93% among 1,400; in the data active = inhibition above about 7%
# Jurkat cytotox – counter-screen for T. brucei MetRS inhibitors: Jurkat cell cytotoxicity; shares compounds with TbMetRS inhib; Jurkat cells viability, ATP luminescence; inhibition, % at 8.3 µM; hit rate 12% among 1,400; in the data active = inhibition above about 15%;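 also: 0% = vehicle and 100% = reference inhibitor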
# Tb MetRS inh FP – T. brucei MetRS inhibition, orthogonal assay | shares compounds with TbMetRS inhib | purified T. brucei MetRS, fluorescence polarization | inhibition, % at 11.9 µM | hit rate 44% among 1,400 | AID 651607; in the data active = inhibition above about 17%;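 also: 0% = vehicle wells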
# Starred values were filed as active, the others as inactive; . = no result shown.
SMILES,PG9 binder,TbMetRS inhib,NR1D1 modulator,Rin1-Abl PPI inh,Tb MetRS conf,Jurkat cytotox,Tb MetRS inh FP
O=C1C(Nc2ccc(O)cc2)=C/C(=N/S(=O)(=O)c2cccs2)c2ccccc21,-15,6.2*,-5,-7,9.8*,94*,10
COCCNC(=O)c1c[nH]c2ccc(S(=O)(=O)N3CCc4ccccc43)cc2c1=O,0,0,-1,0,.,.,.
CCn1c(SCC(=O)c2c[nH]c3ccccc23)nc2cc(S(=O)(=O)N3CCOCC3)ccc21,2,18*,9,-20,82*,2,60*
COc1ccc(C(CNC(=O)Nc2ccc(Cl)cc2)N2CCN(C)CC2)cc1 (configuration not stated),-2,15*,2,3,39*,4,17*
CN(C)CCCCOc1ccc(Br)cc1Cl,0,8.0*,-2,-6,21*,7,11
COc1ccc(CNC(=O)CSc2nc3ccc(C)cc3[nH]2)cc1OC,-3,8.9*,-1,-2,21*,3,7
O=[N+]([O-])c1ccc(Nc2ccccc2)c2nonc12,-5,0,19,-11,.,.,.
CC(=O)Nc1ccc(NC(=O)C(C)OC(=O)[C@@H]2CCCN2C(=O)c2cccs2)cc1 (some centres not stated),-2,0,-5,5,.,.,.
COc1ccc(N2CCN(C(=O)c3ccccc3)CC2)c([N+](=O)[O-])c1,-1,8.2*,0,-9,9.3*,6,10
CC(C)CNC(=O)OCc1cn(Cc2ccc(Cl)cc2)nn1,.,.,5,.,.,.,.
Cc1cc(C(=O)NNC(=O)/C=C/c2ccco2)c(C)o1,1,-1,6,1,.,.,.
Nc1nc2n(n1)C(c1ccco1)CC(c1ccc(Cl)cc1Cl)N2 (configuration not stated),-1,9.6*,0,-1,18*,5,1
Oc1c(C=C2N=c3ccccc3=N2)sc(=S)n1-c1ccc(F)cc1,-1,1,-6,-2,.,.,.
COc1cc2cccc(OC)c(=O)c2c(O)c1OC,-12,0,7,-4,.,.,.
Cc1ccc(NC(=O)c2ccc(-n3cccn3)c([N+](=O)[O-])c2)cc1,-2,0,4,-3,.,.,.
O=C(COc1ccc(Br)cc1)NNC(=O)c1ccc(-n2cncn2)c([N+](=O)[O-])c1,-1,20*,2,-1,54*,1,23*
Cc1cc(Br)cc(Br)c1OCC(=O)NNC(=O)Nc1ccccc1,-1,7.5*,-2,1,45*,-6,30*
COc1cc(/C=C/CNC[C@H]2O[C@@H](n3ccc(N)nc3=O)[C@H](O)[C@@H]2O)ccc1O,-2,-1,10,-4,.,.,.
C[C@@H]1CN([C@@H](C)CO)C(=O)c2cc(NC(=O)Nc3ccccc3)ccc2O[C@@H](C)CCCCO[C@H]1CN(C)C(=O)Nc1ccc(C(F)(F)F)cc1,-2,18*,-7,-1,22*,3,15
COC(=O)[C@]12C[C@H](CC(=O)NCc3cccc(C(F)(F)F)c3)C(=O)N(CCc3ccc(OC)c(OC)c3)C1=C[C@H](C1CCCC1)O[C@@H]2C,.,.,4,.,.,.,.
C[C@@H]1CN([C@H](C)CO)C(=O)CCCn2cc(nn2)CO[C@H]1CN(C)C(=O)c1cc(-c2ccccc2)on1,-2,0,-7,-5,.,.,.
O=C1[C@@H]2Cc3c([nH]c4ccccc34)C(c3cccc(Br)c3)N2C(=O)CN1C1CCN(Cc2ccccc2)CC1 (some centres not stated),-1,41*,-2,2,54*,5,28*
Nc1nc2nonc2nc1N1CCCCC1,0,7.1*,-2,1,13*,3,3
CCCCCCCC(=O)O,0,1,-6,-3,.,.,.
O=C(CSc1ccc2ccccc2c1)Nc1nc2ccccc2[nH]1,0,21*,3,-2,29*,4,11
SMILES,PG9 binder,TbMetRS inhib,NR1D1 modulator,Rin1-Abl PPI inh,Tb MetRS conf,Jurkat cytotox,Tb MetRS inh FP
CCCCCCCCN1C(=O)[C@@H](CC(=O)NCC2CCCCC2)C[C@@]2(C(=O)OC)C1=C[C@H](C(C)C)O[C@@H]2C1CC1,.,.,-1,.,.,.,.
C=CCNC(=S)NNC(=O)CSc1nc2ccccc2s1,0,7.6*,1,0,14*,4,1
Cc1cc(Br)cc(C)c1OCC(=O)NNC(=O)CCC(=O)NCc1ccccc1,-1,-1,4,0,.,.,.
Cc1ccc(S(=O)(=O)/C(C#N)=C/c2c[nH]c3ccccc23)cc1,1,19*,9,-4,40*,-1,24*
O=C(Nc1ccc(F)cc1)Nc1cc(S(=O)(=O)N2CCOCC2)ccc1N1CCCC1,-1,11*,-6,0,27*,7,13
CCN(CC)c1ccc2cc(C(N)=O)c(=O)oc2c1,-2,0,9,-7,.,.,.
CN(C)S(=O)(=O)c1cccc(C(=O)N/N=C\c2ccccc2[N+](=O)[O-])c1,.,.,-1,.,.,.,.
Cc1nc2nc(SCc3nc4ccccc4[nH]3)[nH]c2cc1Br,3,13*,15,-4,18*,0,12
Nc1nnc(CC(=O)N/N=C/c2ccc(-c3ccc(Cl)cc3Cl)o2)s1,-1,11*,-15,-2,3,4,5
Nc1cc(C(=O)OCC(=O)NCCCc2ccccc2)ccc1Cl,0,9.0*,-5,3,18*,-9,7
Cc1ccc(-n2ncc3c2CCCC3NC(=O)CCc2cnccn2)cc1C (configuration not stated),-1,0,3,1,.,.,.
O=C(CSc1nc(C2CC2)nc2ccccc12)Nc1ccccc1,2,-1,6,-2,.,.,.
O=C(c1ccccc1)c1nn(-c2ccccc2)c2nnc(Cc3ccccc3)c(=O)n12,0,6.5*,2,-4,16*,15*,6
Cc1[nH]c2ccccc2c1CC(=O)Nc1ccc(N(C)c2cccnc2)c(-c2cccc(Cl)c2)c1,-1,.,14,.,.,.,.
COC(=O)c1sc(NC(=O)c2c(F)cccc2F)c(C#N)c1C,0,-1,-6,-2,.,.,.
Nc1cccc(-c2cnc3ccccc3n2)c1,-2,0,-4,-6,.,.,.
C1CCN2CC3CC(CN4CCCC[C@@H]34)[C@H]2C1,-3,-1,0,-3,.,.,.
CC(=O)c1ccc(N2CCN(C(=O)CCCn3c(=O)[nH]c4ccsc4c3=O)CC2)cc1,-3,7.3*,-3,1,17*,0,6
Nc1nnc(CC(=O)N/N=C/c2ccc(-c3ccccc3)o2)s1,-2,8.1*,-7,-7,5,1,9
O=C(COC(=O)CCCOc1ccc(Cl)cc1Cl)Nc1cccc(Cl)c1,0,31*,3,-4,45*,1,49*
CC1CCN(C(=O)c2[nH]cnc2C(=O)Nc2ccccc2)CC1,0,1,1,4,.,.,.
CCn1c(SC(C)C(=O)Nc2ccc(N3CCOCC3)cc2)nnc1C1CC1 (configuration not stated),-1,0,1,3,.,.,.
Nc1nc(Nc2cccc(F)c2)nc2ccccc12,2,24*,10,1,34*,15,20*
CO/N=C(\c1nonc1N)N1CCN(c2ccc(Cl)cc2[N+](=O)[O-])CC1,2,16*,2,3,24*,10,21*

# Compound activity: PubChem BioAssay, several laboratories
